Laboratory results reported in ChEMBL document CHEMBL4689842, “EUbOPEN Chemogenomics Library wave 1” (2021).

Experiments:
Type in all cases: toxicity, cell-based
U2OS = experiment: Incucyte cell viability with U2OS; conditions: human, 10 µM, compound concentration 10 uM; note: filed as whole numbers so only -1 and 0 and 1 occur
Fibroblast = experiment: Multiplex assay against human fibroblast
In short: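 Four dyes were applied at seeding to live cells: Hoechst33342, BioTracker Green Microtubule Cytoskeleton Dye, MitoTracker Red and Annexin V Alexa Fluor 680. Imaging after compound addition used a CQ1 microscope at 37°C and 5% CO2. CellPathfinder machine-learning gating then sorted cells into Hoechst high-intensity objects or normal cells, normal cells into healthy, pyknosed or fragmented nuclei, and pyknosed cells into mitotic or apoptotic, with tubulin, mitochondrial-mass and membrane-permeability phenotypes given as per cents of healthy-nucleus cells.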

HEK-293T = experiment: Incucyte cell viability with HEK293T; conditions: human, 10 µM, compound concentration 10 uM; note: filed as whole numbers so only -1 and 0 and 1 occur
[1] = 0 h, replicate number 1, timepoint 0 hours
[2] = 6 h, replicate number 1, timepoint 6 hours
[3] = 12 h, replicate number 1, timepoint 12 hours
[4] = 18 h, replicate number 1, timepoint 18 hours
[5] = 24 h, replicate number 1, timepoint 24 hours
[6] = 12 h, 1 µM, compound concentration 1 uM, replicate 1
[7] = 12 h, 1 µM, compound concentration 1 uM, replicate 2
[8] = 12 h, 10 µM, compound concentration 10 uM, replicate 1
[9] = 12 h, 10 µM, compound concentration 10 uM, replicate 2
[10] = 24 h, 1 µM, compound concentration 1 uM, replicate 1
[11] = 24 h, 1 µM, compound concentration 1 uM, replicate 2
[12] = 24 h, 10 µM, compound concentration 10 uM, replicate 1
[13] = 24 h, 10 µM, compound concentration 10 uM, replicate 2

## Cc1c(Nc2ccc(S(=O)(=O)N3CCN(C)CC3)cc2F)nc2ccc(Nc3cnn(C4CC4)c3)cn2c1=O
U2OS; [1]
  Growth Rate: 0
U2OS; [2]
  Growth Rate: 0
U2OS; 6 h, replicate number 2, timepoint 6 hours
  Growth Rate: 1
U2OS; [3]
  Growth Rate: 0
U2OS; 12 h, replicate number 2, timepoint 12 hours
  Growth Rate: 1
U2OS; [4]
  Growth Rate: 0
U2OS; 18 h, replicate number 2, timepoint 18 hours
  Growth Rate: 1
U2OS; [5]
  Growth Rate: 0
U2OS; 24 h, replicate number 2, timepoint 24 hours
  Growth Rate: 1
Fibroblast; [6]
  Population Apoptotic (%): 64%
  Population Fragmented Nuclei (%): 30%
  Population Healthy Nuclei (%): 50%
  Population Hoechst High Intensity Objects (%): 12%
  Population Membrane Permeable-Phenotype (%): 31%
  Population Mitochondria Different-Phenotype (%): 6%
  Population Mitotic Cells (%): 35%
  Population Normal (%): 87%
  Population Pyknosed Nuclei (%): 19%
  Population Tubulin-Different-Phenotype (%): 43%
  Total Cell Count: 263
Fibroblast; [7]
  Population Apoptotic (%): 80%
  Population Fragmented Nuclei (%): 62%
  Population Healthy Nuclei (%): 24%
  Population Hoechst High Intensity Objects (%): 40%
  Population Membrane Permeable-Phenotype (%): 55%
  Population Mitochondria Different-Phenotype (%): 11%
  Population Mitotic Cells (%): 20%
  Population Normal (%): 59%
  Population Pyknosed Nuclei (%): 13%
  Population Tubulin-Different-Phenotype (%): 66%
  Total Cell Count: 62
Fibroblast; [8]
  Population Apoptotic (%): 79%
  Population Fragmented Nuclei (%): 27%
  Population Healthy Nuclei (%): 58%
  Population Hoechst High Intensity Objects (%): 12%
  Population Membrane Permeable-Phenotype (%): 7%
  Population Mitochondria Different-Phenotype (%): 1%
  Population Mitotic Cells (%): 20%
  Population Normal (%): 87%
  Population Pyknosed Nuclei (%): 13%
  Population Tubulin-Different-Phenotype (%): 2%
  Total Cell Count: 288
Fibroblast; [9]
  Population Apoptotic (%): 50%
  Population Fragmented Nuclei (%): 55%
  Population Healthy Nuclei (%): 40%
  Population Hoechst High Intensity Objects (%): 27%
  Population Membrane Permeable-Phenotype (%): 9%
  Population Mitochondria Different-Phenotype (%): 0%
  Population Mitotic Cells (%): 50%
  Population Normal (%): 72%
  Population Pyknosed Nuclei (%): 3%
  Population Tubulin-Different-Phenotype (%): 19%
  Total Cell Count: 72
Fibroblast; [10]
  Population Apoptotic (%): 72%
  Population Fragmented Nuclei (%): 30%
  Population Healthy Nuclei (%): 53%
  Population Hoechst High Intensity Objects (%): 12%
  Population Membrane Permeable-Phenotype (%): 14%
  Population Mitochondria Different-Phenotype (%): 1%
  Population Mitotic Cells (%): 27%
  Population Normal (%): 87%
  Population Pyknosed Nuclei (%): 16%
  Population Tubulin-Different-Phenotype (%): 38%
  Total Cell Count: 257
Fibroblast; [11]
  Population Apoptotic (%): 100%
  Population Fragmented Nuclei (%): 57%
  Population Healthy Nuclei (%): 31%
  Population Hoechst High Intensity Objects (%): 30%
  Population Membrane Permeable-Phenotype (%): 40%
  Population Mitochondria Different-Phenotype (%): 0%
  Population Mitotic Cells (%): 0%
  Population Normal (%): 69%
  Population Pyknosed Nuclei (%): 10%
  Population Tubulin-Different-Phenotype (%): 40%
  Total Cell Count: 68
Fibroblast; [12]
  Population Apoptotic (%): 65%
  Population Fragmented Nuclei (%): 22%
  Population Healthy Nuclei (%): 63%
  Population Hoechst High Intensity Objects (%): 13%
  Population Membrane Permeable-Phenotype (%): 7%
  Population Mitochondria Different-Phenotype (%): 1%
  Population Mitotic Cells (%): 34%
  Population Normal (%): 86%
  Population Pyknosed Nuclei (%): 13%
  Population Tubulin-Different-Phenotype (%): 3%
  Total Cell Count: 293
Fibroblast; [13]
  Population Apoptotic (%): 0%
  Population Fragmented Nuclei (%): 57%
  Population Healthy Nuclei (%): 38%
  Population Hoechst High Intensity Objects (%): 21%
  Population Membrane Permeable-Phenotype (%): 9%
  Population Mitochondria Different-Phenotype (%): 4%
  Population Mitotic Cells (%): 100%
  Population Normal (%): 78%
  Population Pyknosed Nuclei (%): 3%
  Population Tubulin-Different-Phenotype (%): 0%
  Total Cell Count: 73
HEK-293T; [1]
  Growth Rate: 1
HEK-293T; [2]
  Growth Rate: 0
HEK-293T; [3]
  Growth Rate: 0
HEK-293T; [4]
  Growth Rate: 0
HEK-293T; [5]
  Growth Rate: 0
